Calls of active or inactive are those of the source. No cut-off for these calls is given here.

For experiment [1], the system named is 17β-HSD1 (Homo sapiens). In words: Displacement of [3H]estrone human recombinant 17beta-HSD1 expressed in Escherichia coli BL21 (DE3)-RIL at 6 uM by scintillation counting in presence of NADPH.
Experiment [2] relates to 17β-HSD1 (Homo sapiens). In words: Displacement of [3H]estrone human recombinant 17beta-HSD1 expressed in Escherichia coli BL21 (DE3)-RIL at 0.6 uM by scintillation counting in presence of NADPH.
In experiment [3] the target is Estrogen receptor beta (Homo sapiens) (UniProt Q92731). Put plainly: Displacement of [3H]estradiol from human recombinant ERbeta after 16 hrs by liquid scintillation counting relative to estradiol. In short, it runs like this:
(§1)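 Recombinant human ERα or ERβ (0.9 nM) was incubated with 9 nM [2,4,6,7-³H]-E2 and test compound (10^-9 to 10^-5 M) at 4 °C, for 18 h per methods (16 h per table footnote). Nonspecific binding was set with 6 μM E2. Complexes were bound to hydroxyapatite in Tris pH 7.5, washed four times, and counted by liquid scintillation. Runs were in triplicate. RBA = IC50(E2)/IC50(compound) × 100.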

Experiment [4] has as its target T1, Estrogen receptor (Homo sapiens) (UniProt P03372).
T1 sequence (whole entry): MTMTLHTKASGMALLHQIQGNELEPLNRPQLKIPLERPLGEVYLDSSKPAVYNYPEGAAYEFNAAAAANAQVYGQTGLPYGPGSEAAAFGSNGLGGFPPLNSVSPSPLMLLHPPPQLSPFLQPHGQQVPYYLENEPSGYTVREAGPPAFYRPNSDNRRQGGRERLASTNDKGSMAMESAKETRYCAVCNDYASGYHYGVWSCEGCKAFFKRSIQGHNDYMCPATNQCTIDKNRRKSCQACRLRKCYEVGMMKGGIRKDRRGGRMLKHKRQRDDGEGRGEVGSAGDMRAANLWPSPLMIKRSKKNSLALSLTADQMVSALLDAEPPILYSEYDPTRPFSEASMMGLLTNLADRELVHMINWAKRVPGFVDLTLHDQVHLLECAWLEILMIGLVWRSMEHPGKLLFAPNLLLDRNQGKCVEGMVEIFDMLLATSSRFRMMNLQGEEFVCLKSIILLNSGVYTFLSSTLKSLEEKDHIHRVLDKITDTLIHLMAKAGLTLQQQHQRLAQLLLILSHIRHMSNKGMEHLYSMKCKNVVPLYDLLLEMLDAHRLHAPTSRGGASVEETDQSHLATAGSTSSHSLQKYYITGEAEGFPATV
Put plainly: Displacement of [3H]estradiol from human recombinant ERalpha after 16 hrs by liquid scintillation counting relative to estradiol. The method, boiled down:
as §1

Experiment [5] has as its system 17β-HSD2 (Homo sapiens). In words: Displacement of [3H]estradiol human recombinant 17beta-HSD2 expressed in Escherichia coli BL21 (DE3)-RIL at 60 uM by scintillation counting in presence of NAD+.
Experiment [6] has as its system 17β-HSD2 (Homo sapiens). In words: Displacement of [3H]estradiol human recombinant 17beta-HSD2 expressed in Escherichia coli BL21 (DE3)-RIL at 6 uM by scintillation counting in presence of NAD+.
Experiment [7] concerns 17β-HSD2 (Homo sapiens). Put plainly: Displacement of [3H]estradiol human recombinant 17beta-HSD2 expressed in Escherichia coli BL21 (DE3)-RIL at 0.6 uM by scintillation counting in presence of NAD+.

Sequence of Estrogen receptor beta (Homo sapiens) (Q92731 whole entry): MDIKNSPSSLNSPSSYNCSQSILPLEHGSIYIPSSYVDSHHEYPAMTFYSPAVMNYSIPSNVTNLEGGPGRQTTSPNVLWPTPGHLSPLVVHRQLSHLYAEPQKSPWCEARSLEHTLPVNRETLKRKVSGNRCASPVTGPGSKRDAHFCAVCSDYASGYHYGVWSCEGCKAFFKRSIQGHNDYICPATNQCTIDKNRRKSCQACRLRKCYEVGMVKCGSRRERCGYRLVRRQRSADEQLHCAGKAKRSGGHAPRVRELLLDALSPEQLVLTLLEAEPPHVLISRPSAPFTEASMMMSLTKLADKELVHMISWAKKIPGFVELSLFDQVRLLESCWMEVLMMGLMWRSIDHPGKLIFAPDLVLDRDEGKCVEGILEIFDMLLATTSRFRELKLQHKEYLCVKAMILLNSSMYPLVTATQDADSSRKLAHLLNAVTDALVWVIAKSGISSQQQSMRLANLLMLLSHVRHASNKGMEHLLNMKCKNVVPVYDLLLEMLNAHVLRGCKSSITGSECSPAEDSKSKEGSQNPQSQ

On to `CC(=O)c1cc2cc(-c3ccc(Cl)cc3)ccc2oc1=O`, for which the inhibition result with 17β-HSD1 (Homo sapiens) [1] and in the experiment on 17β-HSD1 (Homo sapiens) [2] was “inactive” throughout.
Regarding `CCOC(=O)c1cc2cc(-c3ccc(C)cc3)ccc2oc1=O`, the inhibition in the experiment with 17β-HSD1 (Homo sapiens) [1] is 16%; in the experiment with 17β-HSD1 (Homo sapiens) [2], 6%.
On the same counts, the results for `CC(=O)c1cc2ccc(-c3ccc(F)cc3)cc2oc1=O` are 13% and 6%.
For `CC(=O)c1cc2ccc(-c3ccc(O)cc3)cc2oc1=O`, the outcome in experiment [3] and in experiment [4] was inactive. Besides, the inhibition with 17β-HSD1 (Homo sapiens) [1] was found to be 100%; in the experiment on 17β-HSD1 (Homo sapiens) [2], 76%. Further, the inhibition result in the experiment on 17β-HSD2 (Homo sapiens) [5], in the experiment on 17β-HSD2 (Homo sapiens) [6] and in the experiment on 17β-HSD2 (Homo sapiens) [7] was “inactive” in each case.
`CCOC(=O)c1cc2ccc(OS(=O)(=O)C(F)(F)F)cc2oc1=O`: the inhibition result in the experiment with 17β-HSD1 (Homo sapiens) [1] and in the experiment with 17β-HSD1 (Homo sapiens) [2] was “inactive” in each case.
Consider `O=c1ccc2cc(Br)ccc2o1`, for which the inhibition entry in the experiment on 17β-HSD1 (Homo sapiens) [1] and with 17β-HSD1 (Homo sapiens) [2] was “inactive” throughout.
In the case of `O=c1ccc2cc(-c3ccc(O)cc3)ccc2o1`, the inhibition turned out to be 30% in the experiment on 17β-HSD1 (Homo sapiens) [1] and 4% with 17β-HSD1 (Homo sapiens) [2].
Turning to `CCOC(=O)c1cc2ccc(-c3ccc(Cl)cc3)cc2oc1=O`, the inhibition result with 17β-HSD1 (Homo sapiens) [1] and with 17β-HSD1 (Homo sapiens) [2] was “inactive” throughout.
With `O=c1ccc2cc(-c3ccccc3)ccc2o1`, the inhibition with 17β-HSD1 (Homo sapiens) [1] came out at 18%. In the experiment on 17β-HSD1 (Homo sapiens) [2], the inhibition entry is “inactive”.
In the same order, the values of `O=c1ccc2ccc(-c3ccc(Cl)cc3)cc2o1` are 9% and “inactive”.
For `CC(=O)c1cc2cc(-c3ccccc3)ccc2oc1=O`, the inhibition entry with 17β-HSD1 (Homo sapiens) [1] and in the experiment on 17β-HSD1 (Homo sapiens) [2] was “inactive” each time.
As for `CC(=O)c1cc2ccc(-c3ccc(C)cc3)cc2oc1=O`, the inhibition with 17β-HSD1 (Homo sapiens) [1] turned out to be 72%; with 17β-HSD1 (Homo sapiens) [2] it was 40%. Also, the inhibition entry with 17β-HSD2 (Homo sapiens) [5] and in the experiment with 17β-HSD2 (Homo sapiens) [6] was “inactive” throughout.
On to `CCOC(=O)c1cc2cc(-c3ccc(OC)cc3)ccc2oc1=O`, for which the inhibition in the experiment on 17β-HSD1 (Homo sapiens) [1] was 7%. Further, in the experiment on 17β-HSD1 (Homo sapiens) [2], the inhibition result was “inactive”.
In the same order, the values of `O=c1ccc2ccc(-c3ccc(O)cc3)cc2o1` are 43% and “inactive”.
For the compound `O=c1ccc2ccc(-c3ccccc3)cc2o1`, the inhibition with 17β-HSD1 (Homo sapiens) [1] came to 10%. The inhibition entry in the experiment with 17β-HSD1 (Homo sapiens) [2] was “inactive”.
In the case of `CC(=O)c1cc2ccc(-c3ccc(Cl)cc3)cc2oc1=O`, the values for the inhibition with 17β-HSD1 (Homo sapiens) [1] and in the experiment on 17β-HSD1 (Homo sapiens) [2] were 17% and 12%, respectively.
Consider `COc1ccc2cc(C(C)=O)c(=O)oc2c1`, for which the inhibition with 17β-HSD1 (Homo sapiens) [1] was found to be 25%; with 17β-HSD1 (Homo sapiens) [2], 23%. For the same compound, the inhibition result in the experiment with 17β-HSD2 (Homo sapiens) [6] and in the experiment with 17β-HSD2 (Homo sapiens) [7] was “inactive” each time.
As for `CC(=O)c1cc2cc(-c3ccc(C)cc3)ccc2oc1=O`, the inhibition entry in the experiment with 17β-HSD1 (Homo sapiens) [1] and with 17β-HSD1 (Homo sapiens) [2] was “inactive” throughout.
Take `Cc1ccc(-c2ccc3ccc(=O)oc3c2)cc1`: the inhibition was found to be 29% with 17β-HSD1 (Homo sapiens) [1] and 10% in the experiment on 17β-HSD1 (Homo sapiens) [2].
As to `COc1ccc(-c2ccc3ccc(=O)oc3c2)cc1`, in the experiment with 17β-HSD1 (Homo sapiens) [1], the inhibition is 10%. Besides, the inhibition entry in the experiment with 17β-HSD1 (Homo sapiens) [2] is “inactive”.
On the same counts, the results for `Cc1ccc(-c2ccc3oc(=O)ccc3c2)cc1` are “inactive” and “inactive”.
On the same counts, the results for `CCOC(=O)c1cc2cc(Br)ccc2oc1=O` are “inactive” and “inactive”.
Take `C[C@]12CC[C@H]3C(=CCc4cc(O)ccc43)[C@@H]1CCC2=O`: the RBA in experiment [3] is 1.4%; in experiment [4] it was 0.15%.
Take `CCOC(=O)c1cc2cc(-c3ccccc3)ccc2oc1=O`: the inhibition in the experiment with 17β-HSD1 (Homo sapiens) [1] stood at 21%. For the same compound, the inhibition result in the experiment on 17β-HSD1 (Homo sapiens) [2] is “inactive”.
Regarding `CCOC(=O)c1cc2cc(-c3ccc(Cl)cc3)ccc2oc1=O`, the figures for the inhibition in the experiment on 17β-HSD1 (Homo sapiens) [1] and with 17β-HSD1 (Homo sapiens) [2] were 14% and 10%, respectively.
On the same counts, the results for `CCOC(=O)c1cc2ccc(-c3ccc(OC)cc3)cc2oc1=O` are 1% and “inactive”.
As for `CC(=O)c1cc2cc(-c3ccc(F)cc3)ccc2oc1=O`, the inhibition came out at 59% in the experiment on 17β-HSD1 (Homo sapiens) [1] and 15% in the experiment on 17β-HSD1 (Homo sapiens) [2].
On to `CCOC(=O)c1cc2ccc(-c3ccccc3)cc2oc1=O`, for which the inhibition with 17β-HSD1 (Homo sapiens) [1] came to 7%. Besides, the inhibition result in the experiment with 17β-HSD1 (Homo sapiens) [2] is “inactive”.
In the case of `COc1ccc(-c2ccc3cc(C(C)=O)c(=O)oc3c2)cc1`, the outcome in experiment [3] and in experiment [4] was inactive. The inhibition in the experiment on 17β-HSD1 (Homo sapiens) [1] amounted to 86%; in the experiment on 17β-HSD1 (Homo sapiens) [2], 48%. Moreover, the inhibition result in the experiment on 17β-HSD2 (Homo sapiens) [5], with 17β-HSD2 (Homo sapiens) [6] and with 17β-HSD2 (Homo sapiens) [7] was “inactive” throughout.
With `CCOC(=O)c1cc2cc(-c3ccc(F)cc3)ccc2oc1=O`, the inhibition in the experiment with 17β-HSD1 (Homo sapiens) [1] and in the experiment with 17β-HSD1 (Homo sapiens) [2] was 21% in each case.
Take `COc1ccc(-c2ccc3oc(=O)ccc3c2)cc1`: the inhibition stood at 26% with 17β-HSD1 (Homo sapiens) [1] and 7% in the experiment on 17β-HSD1 (Homo sapiens) [2].
Regarding `CC(=O)c1cc2ccc(OS(=O)(=O)C(F)(F)F)cc2oc1=O`, the result in experiment [3] and in experiment [4] was inactive. The inhibition was 100% with 17β-HSD1 (Homo sapiens) [1] and 60% in the experiment on 17β-HSD1 (Homo sapiens) [2]. Further, the inhibition entry in the experiment with 17β-HSD2 (Homo sapiens) [6] and in the experiment with 17β-HSD2 (Homo sapiens) [7] was “inactive” each time.
For `O=c1ccc2cc(-c3ccc(Cl)cc3)ccc2o1`, in the experiment with 17β-HSD1 (Homo sapiens) [1], the inhibition was 10%. Besides, in the experiment on 17β-HSD1 (Homo sapiens) [2], the inhibition entry is “inactive”.
On the same counts, the results for `O=c1ccc2ccc(OS(=O)(=O)C(F)(F)F)cc2o1` are 9% and “inactive”.
As to `COc1ccc(-c2ccc3oc(=O)c(C(C)=O)cc3c2)cc1`, the inhibition entry in the experiment with 17β-HSD1 (Homo sapiens) [1] and with 17β-HSD1 (Homo sapiens) [2] was “inactive” throughout.
Turning to `CCOC(=O)c1cc2ccc(-c3ccc(C)cc3)cc2oc1=O`, the inhibition amounted to 9% in the experiment with 17β-HSD1 (Homo sapiens) [1] and 11% in the experiment on 17β-HSD1 (Homo sapiens) [2].

Values taken from ChEMBL document CHEMBL1649075, “Synthesis and biological evaluation of (6- and 7-phenyl) coumarin derivatives as selective nonsteroidal inhibitors of 17β-hydroxysteroid dehydrogenase type 1” (J Med Chem, 2011).
